In data set [1] the target is T1, Nuclear factor erythroid 2-related factor 2 (Mus musculus) (UniProt Q60795).
T1 sequence (whole entry): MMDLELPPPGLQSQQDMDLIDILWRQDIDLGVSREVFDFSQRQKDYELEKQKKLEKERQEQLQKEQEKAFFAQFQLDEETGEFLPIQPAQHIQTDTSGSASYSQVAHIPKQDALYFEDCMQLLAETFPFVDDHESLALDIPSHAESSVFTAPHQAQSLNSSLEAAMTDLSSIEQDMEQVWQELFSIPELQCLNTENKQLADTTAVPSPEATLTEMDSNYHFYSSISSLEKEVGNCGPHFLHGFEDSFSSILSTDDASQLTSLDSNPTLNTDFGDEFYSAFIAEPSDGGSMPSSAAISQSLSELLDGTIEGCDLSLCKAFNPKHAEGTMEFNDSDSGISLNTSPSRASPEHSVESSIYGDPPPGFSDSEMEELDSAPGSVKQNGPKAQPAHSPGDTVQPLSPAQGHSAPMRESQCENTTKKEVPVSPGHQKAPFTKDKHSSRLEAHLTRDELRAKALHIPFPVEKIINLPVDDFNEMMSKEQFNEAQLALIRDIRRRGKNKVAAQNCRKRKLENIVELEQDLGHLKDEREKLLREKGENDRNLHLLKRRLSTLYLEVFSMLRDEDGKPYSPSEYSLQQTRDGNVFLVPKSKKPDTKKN
The experiment in a line: Activation of Nrf2 in mouse RAW264.7 cells assessed as nuclear accumulation at 50 uM after 1 hr by Western blotting analysis. Type of data set: cell-based. In a few lines:
(§1)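 Serum-starved RAW264.7 cells treated 30 min to 3 h (10-50 μM for 3 h, or 50 μM time course); 0.1% DMSO control, 50 μM quercetin positive control. Cytosolic fraction from hypotonic HEPES pH 7.9 buffer with 0.1% NP-40; nuclear fraction by 420 mM NaCl extraction. 30 μg/lane blotted for Nrf2 and actin; Nrf2/actin densitometry, mean of three experiments.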
(In western blotting, separated proteins are transferred to a membrane and probed.)

In data set [2] the target is T1, Nuclear factor erythroid 2-related factor 2 (Mus musculus). The experiment in a line: Activation of Nrf2 in mouse RAW264.7 cells assessed as reduction of KEAP1 protein level at 10 to 50 uM after 6 hrs by Western blotting analysis. Type of data set: cell-based. In a few lines:
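Whole-cell lysates (20 μg/lane) from serum-starved RAW264.7 cells given 10-50 μM for 6 h or 50 μM for 1-6 h in serum-free medium, 0.1% DMSO vehicle. Keap1 and actin detected by chemiluminescent Western blot; Keap1 band intensity normalized to actin, mean of three experiments.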

The target is the same in data set [3]. The experiment in a line: Activation of Nrf2 in mouse RAW264.7 cells assessed as induction of Hmox1 mRNA expression at 50 uM after 6 hrs by real-time PCR analysis in presence of PD98059. The class given is cell-based. In a few lines: (§2)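 Pretreatment 30 min with 0.1% DMSO, 15 μM PD98059, 15 μM SB203580 or 30 μM SP600125, then 50 μM agent for 6 h in serum-free medium. Hmox1 mRNA by TaqMan qPCR normalized to Gapdh, given as percent of agent-induced expression; mean ± SD of three experiments.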
Background: Real-time PCR tracks product formation cycle by cycle.

Data set [4] has the same target. The experiment in a line: Activation of Nrf2 in mouse RAW264.7 cells assessed as induction of Hmox1 mRNA expression at 50 uM after 6 hrs by real-time PCR analysis in presence of SP600125. The class given is cell-based. In a few lines:
as §2

Data set [5] shares this target. The experiment in a line: Activation of Nrf2 in mouse RAW264.7 cells assessed as cytosolic accumulation at 50 uM after 2 hrs by Western blotting analysis. The class given is cell-based. The gist of the method:
as §1

The target is the same in data set [6]. The experiment in a line: Activation of Nrf2 in mouse RAW264.7 cells assessed as nuclear accumulation at 25 uM after 3 hrs by Western blotting analysis. The class given is cell-based. In a few lines: as §1
Data set [7] shares this target. The experiment in a line: Activation of Nrf2 in mouse RAW264.7 cells assessed as upregulation of HO1 protein expression at 10 to 50 uM after 6 hrs by Western blotting analysis. The class given is cell-based. In a few lines:
(§3)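 HO-1 protein in whole-cell lysates (20 μg/lane) of serum-starved RAW264.7 cells after 6 h at 10-50 μM or 50 μM for 1-6 h in serum-free medium, 0.1% DMSO control. Chemiluminescent Western blot; HO-1 densitometry normalized to actin, mean of three experiments.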

Data set [8] has as its target Mitogen-activated protein kinase 1 and 3 (ERK2 and ERK1) (Mus musculus) (UniProt P63085+Q63844). The experiment in a line: Activation of ERK1/2 in mouse RAW264.7 cells assessed as phosphorylation at 50 uM up to 3 hrs by Western blotting analysis. Type of data set: cell-based. In a few lines: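 RAW264.7 cells (passage 5-25) seeded at 1 × 10⁵ cells/cm², serum-starved overnight, then exposed in serum-free medium for 30 min to 3 h; 0.1% DMSO vehicle; 75 ng/mL EGF for 30 min as positive control. Whole-cell lysates (20 μg/lane) on 10% SDS-PAGE, blotted for phospho-ERK1 (Thr202/Tyr204), phospho-ERK2 (Thr185/Tyr187) and total ERK1/2, chemiluminescent detection.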

The target in data set [9] is T1, Nuclear factor erythroid 2-related factor 2 (Mus musculus). The experiment in a line: Activation of Nrf2 in mouse RAW264.7 cells assessed as upregulation of HO1 protein expression at 10 uM after 6 hrs by Western blotting analysis. Type of data set: cell-based. In a few lines:
as §3

In data set [10] the test system is RAW264.7. The experiment in a line: Drug metabolism in mouse RAW264.7 cells assessed as 7-O-galloylquercetin level at 50 uM after 6 hrs by HPLC/ESI-QqTOF/MS analysis. Type of data set: ADME, cell-based. As to conditions: raw264.7, 6 h. The gist of the method:
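Cells given 50 μM for up to 6 h, then scraped, washed twice in PBS and sonicated in methanol with 5% acetic acid. Supernatant analysed by UPLC on a phenyl column (water/1% acetic acid/methanol to methanol gradient, 35 °C) with negative ESI-QqTOF MS. Contents expressed as nmol per 10⁶ cells.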

The subject of data set [11] is RAW264.7. The experiment in a line: Stability in mouse RAW264.7 cells assessed as gallic acid level at 50 uM after 6 hrs by HPLC/MS analysis. The class given is ADME, cell-based. As to conditions: raw264.7, 6 h.
For data set [12], the target named is T1, Nuclear factor erythroid 2-related factor 2 (Mus musculus). The experiment in a line: Activation of Nrf2 in mouse RAW264.7 cells assessed as cytosolic accumulation at 25 uM after 3 hrs by Western blotting analysis. Type of data set: cell-based. In a few lines: as §1
The target is the same in data set [13]. The experiment in a line: Activation of Nrf2 in mouse RAW264.7 cells assessed as nuclear accumulation at 50 uM after 3 hrs by Western blotting analysis. Type of data set: cell-based. The gist of the method: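 RAW264.7 cells (passage 5−25) seeded at 1 × 10⁵ cells/cm², switched to serum-free medium after 8 h, left overnight, then treated 3 h in serum-free medium; 0.1% DMSO vehicle control. Cells were swollen in hypotonic HEPES/NP-40 buffer for the cytosolic fraction and nuclei extracted in high-salt buffer. Blots loaded 30 μg/lane, Nrf2 densitometry normalized to actin, mean of three experiments.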

The target in data set [14] is Mitogen-activated protein kinase 9/10 (Mus musculus) (UniProt Q9WTU6+Q61831). The experiment in a line: Activation of JNK2/3 in mouse RAW264.7 cells assessed as phosphorylation at 50 uM after 30 mins to 4 hrs by Western blotting analysis. The class given is cell-based. As to conditions: TDE = time-dependent effect. In a few lines:
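Serum-starved RAW264.7 cells exposed in serum-free medium for 30 min to 4 h; 5 μM anisomycin for 30 min as positive control. Whole-cell lysates (30 μg/lane) blotted for JNKs dually phosphorylated at Thr183/Tyr185 and total JNKs, chemiluminescent detection.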

The target in data set [15] is T1, Nuclear factor erythroid 2-related factor 2 (Mus musculus). The experiment in a line: Activation of Nrf2 in mouse RAW264.7 cells assessed as upregulation of HO1 protein expression at 25 uM after 6 hrs by Western blotting analysis. Type of data set: cell-based. The gist of the method:
as §3

Activity calls are given as the source filed them. The rule behind the calls is not given here.

Chain of Mitogen-activated protein kinase 1 and 3 (ERK2 and ERK1) (Mus musculus) (P63085 whole entry, looked up): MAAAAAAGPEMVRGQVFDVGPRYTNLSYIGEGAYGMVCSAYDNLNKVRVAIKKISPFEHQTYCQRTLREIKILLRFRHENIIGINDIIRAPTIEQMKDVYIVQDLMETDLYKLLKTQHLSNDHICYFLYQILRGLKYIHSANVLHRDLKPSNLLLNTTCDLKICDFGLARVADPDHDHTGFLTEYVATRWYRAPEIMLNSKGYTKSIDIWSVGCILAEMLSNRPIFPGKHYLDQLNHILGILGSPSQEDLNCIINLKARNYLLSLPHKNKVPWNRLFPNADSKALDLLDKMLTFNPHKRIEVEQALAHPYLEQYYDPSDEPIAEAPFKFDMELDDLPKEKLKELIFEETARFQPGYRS
Chain of Mitogen-activated protein kinase 1 and 3 (ERK2 and ERK1) (Mus musculus) (Q63844 whole entry, looked up): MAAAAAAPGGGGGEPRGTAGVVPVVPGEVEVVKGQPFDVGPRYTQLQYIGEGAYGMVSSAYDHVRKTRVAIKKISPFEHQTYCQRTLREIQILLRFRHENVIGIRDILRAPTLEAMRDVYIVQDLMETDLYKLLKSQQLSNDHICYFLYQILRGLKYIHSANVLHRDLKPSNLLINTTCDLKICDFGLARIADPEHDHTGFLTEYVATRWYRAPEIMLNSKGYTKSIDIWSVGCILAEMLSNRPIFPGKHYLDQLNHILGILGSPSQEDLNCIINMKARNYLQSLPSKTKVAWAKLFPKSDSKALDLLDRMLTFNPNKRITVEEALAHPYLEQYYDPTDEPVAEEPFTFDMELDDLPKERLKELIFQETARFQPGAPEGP
Chain of Mitogen-activated protein kinase 9/10 (Mus musculus) (Q61831 whole entry, looked up): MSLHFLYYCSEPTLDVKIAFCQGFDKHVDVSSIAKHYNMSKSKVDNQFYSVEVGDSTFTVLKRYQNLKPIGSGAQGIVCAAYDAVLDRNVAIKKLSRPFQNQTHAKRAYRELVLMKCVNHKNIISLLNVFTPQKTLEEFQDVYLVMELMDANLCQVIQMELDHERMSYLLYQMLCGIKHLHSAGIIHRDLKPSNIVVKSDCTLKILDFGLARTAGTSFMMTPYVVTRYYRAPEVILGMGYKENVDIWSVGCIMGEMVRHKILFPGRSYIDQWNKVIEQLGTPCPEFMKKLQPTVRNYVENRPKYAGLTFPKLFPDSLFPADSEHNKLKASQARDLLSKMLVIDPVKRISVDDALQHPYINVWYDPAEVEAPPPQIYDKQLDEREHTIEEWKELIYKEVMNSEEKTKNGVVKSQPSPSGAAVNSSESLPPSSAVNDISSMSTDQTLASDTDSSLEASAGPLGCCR
Chain of Mitogen-activated protein kinase 9/10 (Mus musculus) (Q9WTU6 whole entry, looked up): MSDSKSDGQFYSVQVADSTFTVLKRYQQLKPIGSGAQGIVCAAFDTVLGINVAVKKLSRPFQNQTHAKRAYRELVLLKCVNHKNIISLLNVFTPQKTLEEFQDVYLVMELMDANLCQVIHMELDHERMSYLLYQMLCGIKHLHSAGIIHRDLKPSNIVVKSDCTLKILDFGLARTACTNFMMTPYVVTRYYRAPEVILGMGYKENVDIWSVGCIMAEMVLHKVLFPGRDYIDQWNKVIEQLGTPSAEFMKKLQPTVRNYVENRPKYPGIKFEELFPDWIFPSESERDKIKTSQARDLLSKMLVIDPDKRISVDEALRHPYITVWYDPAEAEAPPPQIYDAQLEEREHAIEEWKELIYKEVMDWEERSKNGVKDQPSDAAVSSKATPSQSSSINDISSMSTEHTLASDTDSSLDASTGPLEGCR

As to `O=C(Oc1cc(O)c2c(c1)O[C@H](c1ccc(O)c(O)c1)[C@@H](O)C2=O)c1cc(O)c(O)c(O)c1`, the result in data set [1], in data set [5], in [6], in data set [12] and in data set [13] was Active. For the same compound, the Activity entry in data set [2] is “Dose-dependent effect”; in data set [4], 90%; in data set [7], “Dose-dependent effect”; in data set [14], “tde”. Besides, the result in data set [3] and in data set [8] was inactive. Also, the values for the fold change (FC) in data set [9] and in [15] were 1.1 and 1.6, respectively. Besides, the Drug metabolism result with RAW264.7 [10] is “Active”. Besides, the Stability result in the data set with RAW264.7 [11] is given as “Stable”.

(Values after ChEMBL document CHEMBL2331476, “A novel semisynthetic flavonoid 7-O-galloyltaxifolin upregulates heme oxygenase-1 in RAW264.7 cells via MAPK/Nrf2 pathway” (J Med Chem, 2013).)
